ABCB1 block – ABCB1 efflux pump inhibitors, primary screen, cell-based, multiplex, flow cytometry, ABCG2 counter-screen. AID 1326, 2008. CCRF-Adr cells, JC-1 efflux. ATP-dependent translocase ABCB1 (Homo sapiens), P08183. actives 0.067% (n = 190,000). inhibition, % at 6.6 µM; in the data active = inhibition above about 40%;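 note: 0% = vehicle and 100% = reference inhibitor; higher value means more JC-1 retained so stronger ABCB1 efflux block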
ABCG2 block – ABCG2 efflux pump inhibitors, primary screen, multiplex with ABCB1, IgMXP3 cells, flow cytometry; Broad substrate specificity ATP-binding cassette transporter ABCG2 (Homo sapiens), Q9UNQ0; JC-1 efflux; inhibition, % at 6.6 µM; actives 0.1% (n = 190,000); AID 1325, 2008;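 active = inhibition above 80%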;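 note: 0% = DMSO and 100% = nicardipine control wells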
Target sequence (Q9UNQ0 whole entry, looked up): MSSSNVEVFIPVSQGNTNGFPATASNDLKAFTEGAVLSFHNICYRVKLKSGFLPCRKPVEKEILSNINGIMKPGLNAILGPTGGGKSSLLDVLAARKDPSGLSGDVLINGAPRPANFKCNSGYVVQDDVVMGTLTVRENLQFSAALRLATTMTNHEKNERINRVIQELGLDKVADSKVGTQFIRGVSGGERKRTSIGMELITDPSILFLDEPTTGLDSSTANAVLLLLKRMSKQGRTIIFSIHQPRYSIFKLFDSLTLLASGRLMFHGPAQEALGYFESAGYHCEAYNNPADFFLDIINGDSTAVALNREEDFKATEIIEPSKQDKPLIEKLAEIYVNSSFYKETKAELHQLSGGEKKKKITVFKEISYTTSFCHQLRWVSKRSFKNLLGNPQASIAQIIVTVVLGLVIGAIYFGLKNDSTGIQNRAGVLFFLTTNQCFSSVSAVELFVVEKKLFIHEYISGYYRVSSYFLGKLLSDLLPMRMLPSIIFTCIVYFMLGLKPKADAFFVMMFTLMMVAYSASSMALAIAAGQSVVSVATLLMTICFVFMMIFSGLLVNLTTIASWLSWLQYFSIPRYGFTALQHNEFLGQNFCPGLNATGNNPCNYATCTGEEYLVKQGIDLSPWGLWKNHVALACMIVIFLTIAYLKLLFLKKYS
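Test system: IgMXP3 (ABCG2) plus far-red-tagged CCRF-Adr (ABCB1) cells / Amount: 3 million cells/mL in well / Reagent: JC-1 transporter substrate / Timing: 10 min compound exposure, 25 °C / Signal: flow cytometry, 530 nm JC-1 signal / Read-out: percent efflux inhibition, scaled nicardipine 100% to DMSO 0% / Benchmarks: nicardipine as high control, DMSO as low control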
RAM network inh – inhibitors of the yeast RAM network, primary screen, dse1pr::URA3 reporter, 5-FOA selection; S. cerevisiae dse1pr::URA3 reporter, 5-FOA growth OD615, 2 d; analog-sensitive cbk1-as2 kinase mutant strain; inhibition, % at 50 µM; actives 1.8% (n = 190,000);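 active = inhibition above a set limit, 3 SD over mean compound inhibition, cut at about 8.4% in these data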;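 note: 0% = DMSO-only wells with no growth and 100% = 10 µM 1-NA-PP1 full growth; inhibition rescues growth on 5-FOA so higher OD means more RAM inhibition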
Arbovirus anti – antivirals against arbovirus infection, primary screen, cell-based, full library, 10K replicate subset; arbovirus infection cell-based antiviral screen; inhibition, % at 10 µM; actives 0.37% (n = 200,000); in the data active = inhibition above about 30%
ABCB1 single pt – ABCB1 efflux pump inhibitors, confirmation, cell-based, single point, ABCG2 counter-screen. shares compounds with ABCG2 block. CCRF-Adr cells, JC-1 efflux, flow cytometry. inhibition, % at 6.6 µM. actives 7% (n = 270). AID 1451, 2008;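 active = inhibition of pump activity above 50%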;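 note: 0% = DMSO and 100% = nicardipine full pump inhibition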
ABCG2 single pt – ABCG2 efflux pump inhibitors, confirmation, single point, IgMXP3 cells, ABCB1 counter-screen paired; shares compounds with ABCG2 block; actives 6% (n = 270); inhibition, % at 6.6 µM; JC-1 efflux, flow cytometry;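 active = inhibition above 50%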;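 note: 0% = DMSO wells and 100% = nicardipine pump inhibitor wells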
IgMXP3 fluor – compound autofluorescence in ABCG2-expressing IgMXP3 cells, confirmation, artefact control for ABC transporter inhibitor project, cell-based, 488/530 nm, flow cytometry; shares compounds with ABCG2 block; compound autofluorescence 488/530 nm; active compounds read high; fluorescence at 6.6 µM; actives 30% (n = 270); AID 1480, 2009;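 active = fluorescence in ABCG2-expressing cells above the plate's control-well mean plus 3 SD, cut at about 15 in these data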;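 note: median cell fluorescence with compound minus that of DMSO-treated control cells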
CCRF autofluor – compound autofluorescence in ABCB1-expressing CCRF-Adr cells, confirmation, artefact control for ABC transporter inhibitor project, cell-based, 488/530 nm, flow cytometry | shares compounds with ABCG2 block | compound autofluorescence 488/530 nm; active compounds read high | fluorescence at 6.6 µM | actives 30% (n = 270);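 active = fluorescence beyond the plate control mean plus 3 SD, with a fluorescence-to-maximum score over 2, cut at about 25 in these data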
* hit, by the source's call. Compounds with a hit are over-represented: about 2.3% of the library has one in this group of screens.

Screening Cn1c(N2CCCC2)nc2c1c(=O)n(Cc1cccc(F)c1)c(=O)n2C returned ABCB1 block 1, ABCG2 block 9, RAM network inh 5 and Arbovirus anti 2.
Screening N#Cc1ccc(COC(=O)c2ccc(N3CCCC3)c([N+](=O)[O-])c2)cc1 returned ABCB1 block 0, ABCG2 block 90*, RAM network inh 8, Arbovirus anti 19, ABCB1 single pt 5, ABCG2 single pt 38, IgMXP3 fluor -2.3 and CCRF autofluor -4.4.
`COC(=O)c1ccccc1NC(=S)NC(=O)COc1ccccc1Cl` gave ABCB1 block 1, ABCG2 block 2, RAM network inh 4 and Arbovirus anti 0.
For Cc1ccc(NC(=O)CSc2ccccn2)cc1S(=O)(=O)N1CCOCC1 the results were ABCB1 block 1, ABCG2 block 10, RAM network inh 2 and Arbovirus anti 0.
For Nc1ncnc2nc(SCCOc3ccc(Cl)cc3)[nH]c12 the results were ABCB1 block 0, ABCG2 block 2, RAM network inh 1 and Arbovirus anti -1.
Screening Cc1ccccc1CN1CCc2c(OCC(=O)N3CCCc4ccccc43)cccc2C1=O returned ABCB1 block 47*, ABCG2 block 52, RAM network inh 6, Arbovirus anti -31, ABCB1 single pt 29, ABCG2 single pt 36, IgMXP3 fluor 22* and CCRF autofluor 13.
`COc1cc([N+](=O)[O-])ccc1NC(=O)CSc1nc2ccccc2n1-c1ccccc1` gave ABCB1 block 2, ABCG2 block 5, RAM network inh 6 and Arbovirus anti -12.
COc1ccc(C(=O)Cn2nnc(-c3ccccc3NC(=O)C3CC3)n2)cc1 was read as ABCB1 block 6, ABCG2 block 82*, RAM network inh 6, Arbovirus anti 6, ABCB1 single pt 0, ABCG2 single pt 4, IgMXP3 fluor 70* and CCRF autofluor 8.2.
`COc1cc(/C=C(/C#N)C(=O)Nc2ccccc2)ccc1OCc1ccc(C(=O)O)cc1` gave ABCB1 block 0, ABCG2 block 4, RAM network inh 3 and Arbovirus anti 8.
Screening COC(=O)c1ccc(C(C(=O)NC2CCCCC2)N(Cc2ccccc2)C(=O)Cc2cccs2)cc1 (stereo not drawn) returned ABCB1 block 48*, ABCG2 block 45, RAM network inh 3, Arbovirus anti 3, ABCB1 single pt 26, ABCG2 single pt 27, IgMXP3 fluor -2.4 and CCRF autofluor -4.5.
`CCN(CC)c1ccc(/C=C(\C#N)C(=O)c2ccc(Br)cc2)cc1` gave ABCB1 block 181*, ABCG2 block active, RAM network inh 9.2*, Arbovirus anti -30, ABCB1 single pt -11, ABCG2 single pt -222, IgMXP3 fluor 743* and CCRF autofluor 814*.
For O=c1cc(-c2ccccc2)[nH][nH]1 the results were ABCB1 block 82*, ABCG2 block -2, RAM network inh 1, Arbovirus anti -6, ABCB1 single pt 1, ABCG2 single pt -2, IgMXP3 fluor -1.1 and CCRF autofluor 0.06.
CCN(CC)c1ccc(/C=C(\C#N)C(N)=O)cc1 was read as ABCB1 block 0, ABCG2 block 0, RAM network inh 1 and Arbovirus anti -10.
Screening COc1cc(OC)c(C(=O)NCCCN2CCOCC2)cc1OC returned ABCB1 block 1, ABCG2 block 1, RAM network inh 0 and Arbovirus anti 3.
For O=C(N/N=C1\CCCc2c1[nH]c1ccc([N+](=O)[O-])cc21)c1ccncc1 the results were ABCB1 block 0, ABCG2 block 114*, RAM network inh 8.4*, Arbovirus anti -12, ABCB1 single pt 4, ABCG2 single pt 39, IgMXP3 fluor -1.1 and CCRF autofluor -0.09.
`CCn1c(SC(C)C(=O)O)nc2sc3c(c2c1=O)CCC3` (stereo not drawn) gave ABCB1 block -1, ABCG2 block -3, RAM network inh 0 and Arbovirus anti 1.
`CN1CCN(C2=CC3=CC(=C(C#N)C#N)CCC3CC2)CC1` (stereo not drawn) gave ABCB1 block active, ABCG2 block 85*, RAM network inh 3, Arbovirus anti 5, ABCB1 single pt 68*, ABCG2 single pt 53*, IgMXP3 fluor 29* and CCRF autofluor 47*.
Screening CCOC(=O)c1sc2cc([N+](=O)[O-])cc(SCC(C)C)c2c1N returned ABCB1 block 32, ABCG2 block 60, RAM network inh 6, Arbovirus anti 1, ABCB1 single pt 23, ABCG2 single pt -7, IgMXP3 fluor 82* and CCRF autofluor 129*.
Screening Nc1nc2nccc(-c3ccco3)n2n1 returned ABCB1 block 0, ABCG2 block 5, RAM network inh 1 and Arbovirus anti -4.
For COc1cnc(SCc2ccc(Cl)cc2)nc1Cl the results were ABCB1 block 1, ABCG2 block 5, RAM network inh 0 and Arbovirus anti 9.
Screening CCOC(=O)CN(C(=O)CSc1nnc(CNc2ccc(F)cc2)o1)c1ccccc1 returned ABCB1 block -2, ABCG2 block -1, RAM network inh 1 and Arbovirus anti 6.
For O=C1CC(c2ccsc2)c2ccc3ccccc3c2N1 (stereo not drawn) the results were ABCB1 block 1, ABCG2 block 4, RAM network inh 1 and Arbovirus anti 0.
`O=C(CSc1nnc(-c2c[nH]c3ccccc23)o1)N(Cc1ccccc1)c1ccc(F)cc1` gave ABCB1 block 3, ABCG2 block 33, RAM network inh 4 and Arbovirus anti -12.
CC1=Nc2ccccc2/C1=C\c1nc(-c2ccc(C(F)(F)F)cc2)oc1O was read as ABCB1 block 44*, ABCG2 block 49, RAM network inh 4, Arbovirus anti 11, ABCB1 single pt -23, ABCG2 single pt 13, IgMXP3 fluor 69* and CCRF autofluor 201*.

Screening results from PubChem.
